For three compounds, MIC and Activity results are on record in ChEMBL document CHEMBL1151442, “Genetic and phenotypic identification of fusidic acid-resistant mutants with the small-colony-variant phenotype in Staphylococcus aureus” (2007).

Common to all, as to assay type: functional
The subject of assay [1] is Staphylococcus aureus. Briefly: Antibacterial activity against fusidic acid-resistant Staphylococcus aureus AH207 harboring Thr385Asn mutation in fusA gene after 18 to 24 hrs by Etest strip assay. In outline:
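Mutants of lab strain 8325-4 were selected on LA with FA 2 μg/ml for 48 h at 37°C and purified on selective medium. For the MIC, one colony was suspended in 0.9% NaCl to 0.5 McFarland and swabbed onto Mueller-Hinton agar. An Etest strip was applied and plates were incubated at 37°C for 18–24 h until the lawn was evident.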

The subject of assay [2] is Staphylococcus aureus. In words: Antibacterial activity against kanamycin-resistant Staphylococcus aureus AH340 (SCV-12) harboring Gly617Asp mutation in fusA gene after 18 to 24 hrs by Etest strip assay. In outline:
(§1)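 SCVs of a Rifr 8325-4 derivative were selected on LA with KAN at 8, 16 or 24 μg/ml for 48 h at 37°C. They were purified at the same KAN level and screened on LA plus FA 1 μg/ml.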

Assay [3] has as its system Staphylococcus aureus. In words: Antibacterial activity against kanamycin-resistant Staphylococcus aureus AH370 (SCV-42) harboring TAA stop codon at nucleotide 229 in rplF gene after 18 to 24 hrs by Etest strip assay. In outline: as §1
Assay [4] relates to Staphylococcus aureus. In words: Antibacterial activity against kanamycin-resistant Staphylococcus aureus AH333 (SCV-5) harboring TAA stop codon at nucleotide 249 in rplF but gene after 18 to 24 hrs by Etest strip assay. In outline: as §1
The subject of assay [5] is Staphylococcus aureus. In words: Antibacterial activity against kanamycin-resistant Staphylococcus aureus AH383 (SCV-55) harboring TAA stop codon at nucleotide 139 in rplF gene after 18 to 24 hrs by Etest strip assay. In outline: as §1
Assay [6] has as its system Staphylococcus aureus. Briefly: Antibacterial activity against kanamycin-resistant and fusidic acid-susceptible Staphylococcus aureus AH297 harboring Ser660Pro mutation in fusA gene after 18 to 24 hrs by Etest strip assay. In outline:
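Etest MIC: a single colony was suspended in 0.9% NaCl to 0.5 McFarland and swabbed over Mueller-Hinton agar. The strip was applied and plates were incubated at 37°C for 18 to 24 h until an SCV lawn grew.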

Assay [7] deals with Staphylococcus aureus. In words: Antibacterial activity against stationary-phase rifampin-resistant Staphylococcus aureus 8325-4 culture assessed as number of viable colonies at 8 ug/ ml after 48 hrs. In outline:
(§2)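 Twenty independent stationary-phase overnight LB cultures of the Rifr 8325-4 derivative were made; 108 cells from each were spread on LA with kanamycin at 8, 16 or 24 μg/ml. Plates were incubated 48 h at 37°C so that slow-growing variants could form visible colonies, and Kanr colonies were counted.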

Assay [8] has as its system Staphylococcus aureus. In words: Antibacterial activity against stationary-phase rifampin-resistant Staphylococcus aureus 8325-4 culture assessed as number of viable colonies at 16 ug/ ml after 48 hrs. In outline:
as §2

Assay [9] concerns Staphylococcus aureus. In words: Antibacterial activity against stationary-phase rifampin-resistant Staphylococcus aureus 8325-4 culture assessed as number of viable colonies at 24 ug/ ml after 48 hrs. In outline:
as §2

Each structure is given as a SMILES string. Values after ≈ are worked out from the molar mass of the structure shown.

For the compound `CC(=O)O[C@H]1C[C@@]2(C)[C@@H](C[C@@H](O)[C@H]3[C@@]4(C)CC[C@@H](O)[C@@H](C)[C@@H]4CC[C@@]32C)/C1=C(\CCC=C(C)C)C(=O)O` [FUSIDIC ACID], the minimal inhibitory concentration (MIC) (usually the least concentration at which growth counts as inhibited) amounted to 4 µg/mL (≈ 7.74 µM) in the assay on Staphylococcus aureus [1]; 4 µg/mL (≈ 7.74 µM) against Staphylococcus aureus [2]; 8 µg/mL (≈ 15.5 µM) in the assay on Staphylococcus aureus [3]; 12 µg/mL (≈ 23.2 µM) in the assay with Staphylococcus aureus [4]; 16 µg/mL (≈ 31 µM) against Staphylococcus aureus [5]; 2 µg/mL (≈ 3.87 µM) against Staphylococcus aureus [6].

Consider `NC[C@H]1O[C@H](O[C@H]2[C@H](O)[C@@H](O[C@H]3O[C@H](CO)[C@@H](O)[C@H](N)[C@H]3O)[C@H](N)C[C@@H]2N)[C@H](O)[C@@H](O)[C@@H]1O` [KANAMYCIN], for which the minimal inhibitory concentration (MIC) against Staphylococcus aureus [1] was determined as 3 µg/mL (≈ 6.19 µM); against Staphylococcus aureus [2], 12 µg/mL (≈ 24.8 µM); in the assay on Staphylococcus aureus [3], 8 µg/mL (≈ 16.5 µM); in the assay on Staphylococcus aureus [4], 8 µg/mL (≈ 16.5 µM); with Staphylococcus aureus [5], 96 µg/mL (≈ 198 µM); in the assay with Staphylococcus aureus [6], 24 µg/mL (≈ 49.5 µM). Moreover, the Activity in the assay on Staphylococcus aureus [7] is recorded as 1000; with Staphylococcus aureus [8], 200; in the assay on Staphylococcus aureus [9], 30.

On to `CN[C@@H]1[C@H](O[C@H]2[C@H](O[C@H]3[C@H](O)[C@@H](O)[C@H](N=C(N)N)[C@@H](O)[C@@H]3N=C(N)N)O[C@@H](C)[C@]2(O)C=O)O[C@@H](CO)[C@H](O)[C@H]1O` [STREPTOMYCIN], for which the MIC against Staphylococcus aureus [1] amounted to 12 µg/mL (≈ 20.6 µM); in the assay on Staphylococcus aureus [2], 24 µg/mL (≈ 41.3 µM); in the assay with Staphylococcus aureus [3] it was 24 µg/mL (≈ 41.3 µM); with Staphylococcus aureus [4] it was 24 µg/mL (≈ 41.3 µM); in the assay on Staphylococcus aureus [5] it was 192 µg/mL (≈ 330 µM).
